# Hits are enriched below; roughly 2.5% of the tested compounds scored in any of these assays.
# PglD inh – inhibitors of Campylobacter jejuni PglD acetyltransferase | purified PglD enzyme, DTNB colorimetric CoA detection | inhibition, % at 12.5 µM | 360,000 tested, 0.098% active | AID 602405; in the data active = inhibition above about 16%, passing the limit was not always enough
# SIRT5 inh – inhibitors of human sirtuin-5 desuccinylase | Q9NXA8 | inhibition, % at 15 µM | Purified SirT5, succinyl-peptide AMC, trypsin-coupled fluorescence | 330,000 tested, 1.1% active | AID 652115; in the data active = inhibition above about 15%
# E-selectin induc – induces E-selectin expression in human endothelial cells; P16581; HUVEC E-selectin immunofluorescence imaging; normalized: neutral wells 0, TNF-alpha wells 100; activation, % at 7.58 µM; 260,000 tested, 0.37% active; AID 686992;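 active = mean E-selectin-positive cell signal at least 10% of the positive control, reached in at least 60% of replicates, without over 20% cell loss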
#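 assay system = HUVEC, human umbilical vein endothelial cells | input = 3,000 HUVEC seeded per well | medium = EGM-2 growth medium on 0.1% gelatin-coated wells | dosing = one compound dose added by pin transfer | signal = immunofluorescence imaging | read-out basis = % PE-positive cells | control set = TNF-alpha, DMSO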
# ERAP1 HTS inh – ERAP1 (human) enzyme inhibition | recombinant ERAP1, Leu-AMC fluorescence, 60 min | inhibition, % at 10.7 µM | 340,000 tested, 0.15% active | AID 652197;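 active = mean replicate inhibition of at least 30%, or all replicates individually reaching that 30% level; inactive = mean below 30% and not every replicate reaching it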
# Target sequence (Q9NZ08 whole entry, looked up): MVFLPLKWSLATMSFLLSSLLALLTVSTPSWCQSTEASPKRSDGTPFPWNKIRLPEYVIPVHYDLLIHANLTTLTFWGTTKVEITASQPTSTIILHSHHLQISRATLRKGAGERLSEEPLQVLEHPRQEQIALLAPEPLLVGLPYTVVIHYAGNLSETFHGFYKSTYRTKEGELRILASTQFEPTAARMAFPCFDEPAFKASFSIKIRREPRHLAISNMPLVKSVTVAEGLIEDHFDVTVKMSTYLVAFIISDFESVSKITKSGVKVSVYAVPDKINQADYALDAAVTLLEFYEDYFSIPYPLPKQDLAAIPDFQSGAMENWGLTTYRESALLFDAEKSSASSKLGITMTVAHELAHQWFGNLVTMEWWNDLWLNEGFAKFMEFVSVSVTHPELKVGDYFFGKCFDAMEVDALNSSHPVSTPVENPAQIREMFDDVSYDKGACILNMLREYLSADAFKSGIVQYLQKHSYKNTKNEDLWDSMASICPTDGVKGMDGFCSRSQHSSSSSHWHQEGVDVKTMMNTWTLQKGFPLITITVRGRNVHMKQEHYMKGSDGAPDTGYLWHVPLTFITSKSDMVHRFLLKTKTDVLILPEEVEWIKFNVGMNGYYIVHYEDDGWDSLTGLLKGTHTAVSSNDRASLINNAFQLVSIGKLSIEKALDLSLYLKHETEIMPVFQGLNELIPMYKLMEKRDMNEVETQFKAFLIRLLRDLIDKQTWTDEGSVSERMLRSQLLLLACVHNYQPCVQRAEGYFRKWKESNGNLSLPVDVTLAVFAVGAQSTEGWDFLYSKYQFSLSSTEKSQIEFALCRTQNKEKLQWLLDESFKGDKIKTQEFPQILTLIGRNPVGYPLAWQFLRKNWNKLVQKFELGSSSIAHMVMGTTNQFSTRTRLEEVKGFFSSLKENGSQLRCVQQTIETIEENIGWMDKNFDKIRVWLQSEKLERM
# DENV2 CPE – protects cells from dengue virus 2 cytopathic effect; DENV2-infected cells, cytopathic effect rescue, plate reader; CPE inhibition, % at 9.99 µM; 350,000 tested, 1.7% active; AID 651640; in the data active = CPE inhibition above about 20%, passing the limit was not always enough; tested in BHK-21 cells
# Hits are given with their value; – = inactive; ? = inconclusive; · = no result shown.
SMILES,PglD inh,SIRT5 inh,E-selectin induc,ERAP1 HTS inh,DENV2 CPE
O=C(O)C1=C[C@@H](O)[C@@H](O)[C@H](O)C1,–,–,–,–,–
Cc1cc(Cc2cc(C)c(N)cc2C)c(C)cc1N,–,21,–,–,–
Cc1ccc(C(=O)NCC(=O)NC2CCCCCC2)cc1,–,–,·,–,–
CCOC(=O)c1oc2ccccc2c1COC(=O)CNC(=O)c1ccccc1F,–,·,–,–,–
COc1ccc(S(=O)(=O)Nc2ccc3c(c2)C(=O)N([C@@H](C)CO)C[C@H](C)[C@@H](CN(C)Cc2ccc(C(F)(F)F)cc2)OCCCC[C@H](C)O3)cc1,–,17.1,–,–,–
NC(=O)c1ccc(NC(=O)CCCc2nc(-c3ccccc3Cl)no2)cc1,–,18,·,–,·
Cc1ccc(C(=O)OCC(=O)N(C)c2c(N)n(Cc3ccccc3)c(=O)[nH]c2=O)s1,–,–,–,–,36.3
OC[C@H]1Nc2ccc(-c3ccc(F)cc3)cc2[C@H]2[C@@H]1CCN2Cc1ccc(F)cc1,–,·,·,·,–
Nc1cccc(Nc2ccccc2)c1,·,–,–,–,–
COc1ccccc1NC(=O)COC(=O)c1ccc([N+](=O)[O-])s1,·,23,–,–,–
COc1cccc(N2CCN(CC(=O)NC3=Nc4ccccc4N=C(C)C3c3ccccc3)CC2)c1 (stereo unspecified),–,–,–,–,–
CC(C)CC#Cc1ccc2c(c1)O[C@H](CN(C)C(=O)c1cccc(F)c1)[C@@H](C)CN([C@H](C)CO)S2(=O)=O,–,21.6,–,–,–
CCCNC(=O)N1[C@@H]2Cn3c(cccc3=O)[C@H]1[C@@H](C(=O)N1CCC(Cc3ccccc3)CC1)[C@@H]2CO,–,21,–,–,–
O=C(Oc1ccccc1)c1ccccc1C(=O)Oc1ccccc1,–,–,·,–,27
Cc1noc(C)c1NC(=O)Nc1cccc2c1O[C@H](CN(C)CC1CCCCC1)[C@H](C)CN([C@H](C)CO)C2=O,18,–,–,–,–
Cc1noc(C)c1NC(=O)Nc1cccc2c1O[C@@H](CN(C)CC1CCCCC1)[C@H](C)CN([C@H](C)CO)C2=O,–,–,–,–,–
Cc1cc(NCc2ccccn2)n2ncc(-c3ccc(Cl)cc3)c2n1,–,–,–,·,–
C[C@@H]1CN([C@@H](C)CO)C(=O)c2cccc(NC(=O)c3ccc(-c4nccs4)cc3)c2O[C@@H]1CN(C)Cc1ccc(Cl)c(Cl)c1,–,–,32,–,–
CC(C)NC(=O)N(C)C[C@@H]1Oc2ccc(NC(=O)C3CCCCC3)cc2C(=O)N([C@H](C)CO)C[C@H]1C,–,–,–,–,–
C[C@@H]1CN([C@H](C)CO)C(=O)Cc2cc(NS(C)(=O)=O)ccc2O[C@@H]1CN(C)Cc1ccncc1,–,–,–,–,?
COc1ccc(O)c(C(=O)c2cnc3c(c2)c(C)nn3CCO)c1,–,19,·,–,?
O=C(Nc1ccccc1N1CCCC1)C1CCN(S(=O)(=O)c2ccc(F)cc2)CC1,–,–,–,–,–
C=CCNC(=S)N1CCC(C(=O)c2ccc(F)cc2)CC1,–,–,–,–,53
COc1ccccc1NC(=O)N1CC[C@H]2[C@@H]1c1cc(C#Cc3ccc(F)cc3)ccc1N(C)[C@H]2CO,–,–,–,–,34
COc1ccc(S(=O)(=O)N2CCOC2CNC(=O)C(=O)NCc2ccccn2)cc1 (stereo unspecified),–,–,–,–,–
SMILES,PglD inh,SIRT5 inh,E-selectin induc,ERAP1 HTS inh,DENV2 CPE
CN(C)C(=O)CCc1ccc2c3c([nH]c2c1)[C@]1(CCc2ccccc2)[C@@H](C(=O)N2CCCCC2)C[C@H](CC(=O)NCc2ccco2)C(=O)N1CC3,–,–,–,–,–
O=S(=O)(c1cccs1)N1CCCCN2[C@H](CO)[C@H](c3ccc(C4=CCCCC4)cc3)[C@H]2C1,–,20,·,–,–
Cc1ccc(S(=O)(=O)Nc2ccc3c(c2)C(=O)N([C@H](C)CO)C[C@@H](C)[C@H](CN(C)S(=O)(=O)c2ccc(F)cc2)OCCCC[C@H](C)O3)cc1,·,–,–,–,–
Nc1nc2c(ncn2[C@@H]2O[C@H](CNCc3ccc(F)c(N4CCOCC4)c3)[C@@H](O)[C@H]2O)c(=O)[nH]1,–,–,·,–,26
CO[C@@H]1CN(C)C(=O)c2cc(NC(=O)C3CCOCC3)ccc2OC[C@@H](C)N(C)C[C@@H]1C,–,–,–,–,36
Cc1ccc(C)c(N)c1,–,·,·,–,–
Cc1cc(C(=O)Nc2cccc3c2O[C@@H](CN(C)Cc2ccc(-c4ccccc4)cc2)[C@@H](C)CN([C@H](C)CO)C3=O)n(C)n1,–,–,–,–,–
COc1ccc(-c2nsc(SCC(=O)Nc3ccc4c(c3)OCO4)n2)cc1,·,–,–,–,–
C/C=C/c1ccc2c(c1)O[C@@H](CN(C)Cc1ccccc1)[C@@H](C)CN([C@@H](C)CO)S2(=O)=O,–,–,–,–,–
CCCNC(=O)[C@H]1[C@H](CO)[C@H]2Cn3c(cccc3=O)[C@@H]1N2CCC(F)(F)F,–,–,–,–,20
O=C1CN(C(=O)COc2cccc(F)c2)c2ccccc2N1,·,18.2,·,–,–
CCNC(=O)[C@@H]1[C@@H](CO)[C@@H]2Cn3c(ccc(C4=CCCCC4)c3=O)[C@H]1N2CC,·,·,–,·,·
CC(c1ccccc1)C1C(C#N)=C(N)OC2=C1C(=O)CCC2 (stereo unspecified),–,·,·,·,·
COc1ccc(NC(=O)Nc2ccc3c(c2)CC(=O)N([C@@H](C)CO)C[C@@H](C)[C@@H](CN(C)Cc2ccc(Oc4ccccc4)cc2)O3)cc1,·,·,–,·,·
CC(C)CC#Cc1ccc2c(c1)O[C@H](CN(C)C(=O)c1cccnc1)[C@H](C)CN([C@H](C)CO)S2(=O)=O,–,–,·,–,–
CO[C@H]1CN(C)C(=O)c2cc(NC(=O)C3CCOCC3)ccc2OC[C@H](C)N(C)C[C@H]1C,–,–,–,–,–
Cc1cccc(C)c1NC(=O)c1c(O)c2ccccc2[nH]c1=O,–,–,·,–,–
COc1ccc(CN(C)C[C@@H]2Oc3ccc(NC(=O)Nc4c(C)noc4C)cc3CC(=O)N([C@H](C)CO)C[C@@H]2C)cc1,·,–,–,–,41
COc1ccc(NC(=O)Nc2ccc3c(c2)C(=O)N([C@@H](C)CO)C[C@@H](C)[C@@H](CN(C)S(C)(=O)=O)O3)cc1,–,–,–,–,–
C[C@@H]1CN([C@H](C)CO)C(=O)c2cccc(NS(=O)(=O)c3ccc(Cl)cc3)c2O[C@H]1CN(C)Cc1ccccc1,–,–,–,–,25
CCn1c(C)[n+](CC)c2ccc(S(=O)(=O)NC)cc21,·,–,·,59,–
C[C@@H]1CCCCO[C@@H](CN(C)S(=O)(=O)c2ccc(F)cc2)[C@@H](C)CN([C@@H](C)CO)C(=O)c2cc(NS(=O)(=O)c3ccccc3)ccc2O1,–,16,–,–,–
O=C1COc2ccc(C(=O)COC(=O)CNC(=O)c3ccco3)cc2N1,·,–,–,–,–
